Results of several laboratories.
Each line is one published result; the experiments were not run side by side.
Target: Serine/threonine-protein kinase PLK1 (PLK1, Homo sapiens, UniProt P53350)

FC(F)c1nc2ccccc2n1-c1nc(N2CCOCC2)nc(N2CCOCC2)n1
remaining activity (enzyme activity, inhibitor; 10 µM): 75%

FC(F)(F)Oc1cccc(-c2cnc3ccc(-c4ccncc4)nn23)c1
activity vs control (enzyme activity, inhibitor, radiometric; 1 µM): 93%

COc1cc(Nc2c(C#N)cnc3cc(OCCCN4CCN(C)CC4)c(OC)cc23)c(Cl)cc1Cl
remaining signal (cell-free assay; 0.5 µM): 93.8%

COc1ccc2cc(OCC3(C(=O)O)CN(C(=O)c4ccc(F)cc4)C3)ccc2c1
remaining binding (cell-free assay, competition with immobilised ligand; 1 µM): 100%

O=C1NC(=O)c2cc(Nc3ccc(F)cc3)c(Nc3ccc(F)cc3)cc21
remaining signal (cell-free assay; 0.5 µM): 99.9%

O=C(Nc1ccc(Oc2ccc(F)cc2)cc1)N1CCc2ncccc2[C@H]1c1ccc(F)cc1
remaining binding (cell-free assay, competition with immobilised ligand; 1 µM): 78%

CCOc1cc(-c2nncn2C)ccc1Nc1ncc2cc(C)nc(NCC(C)(C)C)c2n1
inhibition (enzyme activity, inhibitor, FRET; 1 µM): 17%

COc1cc2ncnc(Nc3ccc(Oc4ccccc4)cc3C)c2cc1OC
inhibition (enzyme activity, inhibitor; 1 µM): 3%

Cc1sc(C(=O)NC2COC2)cc1-n1cc(NC(=O)Nc2c(F)cccc2Cl)cn1
remaining activity (enzyme activity, inhibitor; 10 µM): 102%

CCS(=O)(=O)c1cc2cc(C[C@](O)(CC(C)(C)c3ccc(F)cc3C(N)=O)C(F)(F)F)[nH]c2cn1
remaining binding (cell-free assay, competition with immobilised ligand; 1 µM): 100%

CC/C(=N\NC(=O)NCc1cccc(O)c1)c1ccc(O)c(C)c1O
inhibition (enzyme activity, inhibitor; 0.1 µM): -2.6%

CC(C)(O)c1cncc(-c2nc3ccc(F)cc3n2C2CC2)c1
remaining binding (cell-free assay, competition with immobilised ligand; 1 µM): 100%

COc1cc(Nc2cnc(C#N)c(O[C@H](C)CN(C)C)n2)ncc1-c1cnn(C)c1
remaining activity (enzyme activity, inhibitor, radiometric; 10 µM): 104%

CC(C)(C)C(=O)c1sc(NC2CCCCC2)nc1N
remaining activity (enzyme activity, inhibitor; 10 µM): 93%

Cc1c(NC(=O)c2cc(C(N)=O)nc3cc(F)ccc23)c(C(F)(F)F)nn1Cc1ccc(C(C)(C)C)cc1
remaining binding (cell-free assay, competition with immobilised ligand; 1 µM): 99%

Cc1[nH]c(/C=C2\C(=O)Nc3ccc(F)cc32)c(C)c1C(=O)N[C@H]1CCN(C(=O)N(C)C)C1
remaining activity (enzyme activity, inhibitor; 0.1 µM): 126%

O=C(CSc1nc2nccnc2c(=O)n1CCc1ccccc1)Nc1nccs1
inhibition (enzyme activity, inhibitor; 10 µM): 8%

CN(C)C1CCN(CC#Cc2nn(C3CCCC3)c3nc(NCc4ccccc4)ncc23)C1 (stereo not drawn)
inhibition (enzyme activity, inhibitor, FRET; 1 µM): -5%
